Here are results for 22 molecules from ChEMBL document CHEMBL1139463, “SAR by MS: discovery of a new class of RNA-binding small molecules for the hepatitis C virus: internal ribosome entry site IIA subdomain” (J Med Chem, 2005).

Series [1] is described as follows: Binding affinity to HCV 29-mer 2A RNA by MS based binding assay. The arrangement: species or system Hepacivirus hominis.
Series [2] has as its system Hepatitis C virus. Briefly: Reduction of HCV RNA levels by HCV replicon assay. Format: functional, organism-based, Hepacivirus hominis. The essentials: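 HCV replicon cells treated with compound; intracellular HCV RNA levels quantified by RT-PCR.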
Series [3] is described as follows: Cytotoxicity against Huh7 cells by MTT assay. In kind it is cell-based, Huh-7. The settings on record: human. A digest of the protocol:
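Huh-7 cells; viability read by MTT; 50% cytotoxic concentration (CC50) reported.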

A short description of series [4]: Binding affinity to HCV 40-mer RNA by MS based binding assay. The arrangement: species or system Hepacivirus hominis.

Molecule `Nc1nc2ccccc2n1CCCN1CCOCC1` gave a dissociation constant Kd in series [1] greater than 200 µM.

For `COc1cccc2nc(N)n(CCCN(C)C)c12`, in series [1], binding was characterised by a dissociation constant (Kd) of 50 µM.

Consider `CCCn1c(N)nc2ccccc21`, for which, in series [1], the Kd was greater than 200 µM.

On to `CN(C)CCCn1c(N)nc2ccc3c(c21)CC(CN(C)C)CO3` (stereo not given), for which the EC50 in series [2] was 3.9 µM. The molecule further yielded a CC50 in series [3] greater than 100 µM. Moreover, in series [4], the affinity, expressed as Kd, was 0.86 µM.

The molecule `COc1ccc2nc(N)n(CCCN(C)C)c2c1` returned a Kd in series [1] of 40 µM.

On to `CN(C)CCCOc1ccc2nc(N)[nH]c2c1`, for which the Kd in series [1] was greater than 100 µM.

In the case of `CN(C)CCCn1c(N)nc2ccccc21`, the dissociation constant (Kd) in series [1] was 100 µM; in series [4], greater than 100 µM. Besides, the CC50 in series [3] is greater than 100 µM.

In series [1], `COc1cccc2c1nc(N)n2CCCN(C)C` returned a dissociation constant Kd greater than 200 µM.

As for `CC(C)CCOc1ccc2nc(N)n(CCCN(C)C)c2c1`, in series [1], binding was characterised by a dissociation constant (Kd) of 48 µM.

`CN(C)CCCn1c(N)nc2ccc3c(c21)CC(CN(C)C)O3` (stereo not given) registered a half-maximal effective concentration (EC50) in series [2] of 1.5 µM. This molecule gave a CC50 in series [3] greater than 100 µM. Moreover, binding in series [4] was characterised by a dissociation constant (Kd) of 1.7 µM.

`CN(C)CCCOc1ccc2nc3n(c2c1)CC(CN(C)C)CN3` (stereo not given) had a concentration giving a half-maximal response (EC50) in series [2] of 29 µM. The CC50 in series [3] is greater than 100 µM. In addition, binding in series [4] was characterised by a dissociation constant (Kd) of 3.5 µM.

In series [1], `CN(C)CCCOc1ccc2ncn(CCCN(C)C)c2c1` displayed a Kd greater than 100 µM.

Take `CN(C)CCCCOc1ccc2nc(N)n(CCCN(C)C)c2c1`: the Kd in series [1] amounted to 7 µM.

In turn, `CCN(CC)CCCn1c(N)nc2ccccc21` showed a dissociation constant Kd in series [1] of 130 µM.

Regarding `CN(C)CCCOc1ccc2c(c1)nc(N)n2CCCN(C)C`, the Kd in series [1] was greater than 100 µM.

`CN(C)CCCn1c(N)nc2ccc(OCCN(C)C)cc21` showed a Kd in series [1] of 8 µM.

Turning to `CCCCN(CCCC)CCCn1c(N)nc2ccccc21`, the Kd in series [1] is greater than 200 µM.

Take `Nc1nc2ccccc2n1CCCN1CCCC1`: the equilibrium dissociation constant (Kd) in series [1] stood at 125 µM.

In series [1], `CN(C)CCCn1c(N)nc2ccc(OCc3ccccc3)cc21` showed a Kd of 99 µM.

Take `CN(C)CCCOc1ccc2nc(N)n(CCCN(C)C)c2c1`: it took 37 µM to reach a half-maximal effect in series [2] (EC50). The figures for the dissociation constant Kd in series [1] and in series [4] were 10 µM and 17 µM, respectively. Besides, the CC50 in series [3] is greater than 100 µM.

Regarding `COc1ccc2c(c1)nc(N)n2CCCN(C)C`, in series [1], the Kd is greater than 200 µM.

In series [2], `CN(C)CC1COc2ccc3nc4n(c3c2C1)CC(CN(C)C)CN4` (stereo not given) had a concentration giving a half-maximal response (EC50) of 5.4 µM. This molecule also gave a CC50 in series [3] greater than 100 µM. This molecule showed an equilibrium dissociation constant (Kd) in series [4] of 0.72 µM.
